Results reported in ChEMBL document CHEMBL5724801, “EUbOPEN Chemogenomics Library - Multiplex” (2024).
Several values for one entry are separate records, joined by “and”; a condition that tells them apart may be missing. Equal values may be shown once.

System: Fibroblast
Experiment: Multiplex assay against human fibroblast
Format: toxicity, cell-based
How it was run: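 Hoechst33342, BioTracker Green Microtubule Cytoskeleton Dye, MitoTracker Red and Annexin V Alexa Fluor 680 were added to live cells at seeding, and imaging on a CQ1 microscope at 37°C and 5% CO2 followed compound addition. Gating by CellPathfinder machine learning separated cells into Hoechst high-intensity objects or normal cells, then normal cells into healthy, pyknosed or fragmented nuclei, then pyknosed cells into mitotic or apoptotic. Per cents of healthy-nucleus cells are reported for the tubulin, mitochondrial-mass and membrane-permeability phenotypes.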

[1] = 12 h, 1 µM, compound concentration 1 uM
[2] = 12 h, 10 µM, compound concentration 10 uM
[3] = 24 h, 1 µM, compound concentration 1 uM
[4] = 24 h, 10 µM, compound concentration 10 uM
[5] = 48 h, 1 µM, compound concentration 1 uM
[6] = 48 h, 10 µM, compound concentration 10 uM

Cl.O=S(=O)(c1cccc2c(I)cccc12)N1CCCNCC1
Population Apoptotic (%) [1]: 20.93% and 13.51% | Population Fragmented Nuclei (%) [1]: 13.23% and 4.19% | Population Healthy Nuclei (%) [1]: 64.02% and 76.44% | Population Hoechst High Intensity Objects (%) [1]: 0% | Population Membrane Permeable-Phenotype (%) [1]: 4.96% and 4.79% | Population Mitochondria Different-Phenotype (%) [1]: 9.92% and 6.85% | Population Mitotic Cells (%) [1]: 79.07% and 86.49% | Population Normal (%) [1]: 100% | Population Pyknosed Nuclei (%) [1]: 22.75% and 19.37% | Population Tubulin-Different-Phenotype (%) [1]: 14.88% and 28.08% | Total Cell Count [1]: 189 and 191 | Population Fragmented Nuclei (%) [2]: 9.25% and 6.27% | Population Healthy Nuclei (%) [2]: 60.69% and 61.18% | Population Hoechst High Intensity Objects (%) [2]: 0% | Population Membrane Permeable-Phenotype (%) [2]: 5.71% and 3.85% | Population Mitochondria Different-Phenotype (%) [2]: 15.24% and 15.38% | Population Mitotic Cells (%) [2]: 94.23% and 67.47% | Population Normal (%) [2]: 100% | Population Pyknosed Nuclei (%) [2]: 30.06% and 32.55% | Population Tubulin-Different-Phenotype (%) [2]: 25.71% and 55.13% | Total Cell Count [2]: 173 and 255 | Population Apoptotic (%) [3]: 7.89% and 13.64% | Population Fragmented Nuclei (%) [3]: 8.84% and 7.04% | Population Healthy Nuclei (%) [3]: 73.49% and 81.91% | Population Hoechst High Intensity Objects (%) [3]: 0% | Population Membrane Permeable-Phenotype (%) [3]: 4.43% and 3.07% | Population Mitochondria Different-Phenotype (%) [3]: 6.33% and 6.13% | Population Mitotic Cells (%) [3]: 92.11% and 86.36% | Population Normal (%) [3]: 100% | Population Pyknosed Nuclei (%) [3]: 17.67% and 11.06% | Population Tubulin-Different-Phenotype (%) [3]: 16.46% and 28.22% | Total Cell Count [3]: 215 and 199 | Population Apoptotic (%) [4]: 11.9% and 25.45% | Population Fragmented Nuclei (%) [4]: 8.42% and 3.61% | Population Healthy Nuclei (%) [4]: 69.47% and 76.53% | Population Hoechst High Intensity Objects (%) [4]: 0% | Population Membrane Permeable-Phenotype (%) [4]: 3.79% and 5.66% | Population Mitochondria Different-Phenotype (%) [4]: 9.85% and 15.57% | Population Mitotic Cells (%) [4]: 88.1% and 74.55% | Population Normal (%) [4]: 100% | Population Pyknosed Nuclei (%) [4]: 22.11% and 19.86% | Population Tubulin-Different-Phenotype (%) [4]: 34.85% and 63.21% | Total Cell Count [4]: 190 and 277 | Population Apoptotic (%) [5]: 25% and 33.33% | Population Fragmented Nuclei (%) [5]: 8.44% and 10.78% | Population Healthy Nuclei (%) [5]: 86.5% and 83.33% | Population Hoechst High Intensity Objects (%) [5]: 0% | Population Membrane Permeable-Phenotype (%) [5]: 1.46% and 7.06% | Population Mitotic Cells (%) [5]: 75% and 66.67% | Population Normal (%) [5]: 100% | Population Pyknosed Nuclei (%) [5]: 5.06% and 5.88% | Total Cell Count [5]: 237 and 204 | Population Apoptotic (%) [6]: 25% and 50% | Population Healthy Nuclei (%) [6]: 74.48% and 87.96% | Population Hoechst High Intensity Objects (%) [6]: 0% | Population Membrane Permeable-Phenotype (%) [6]: 0.56% and 9.13% | Population Mitochondria Different-Phenotype (%) [6]: 10.11% and 9.51% | Population Mitotic Cells (%) [6]: 75% and 50% | Population Normal (%) [6]: 100% | Population Pyknosed Nuclei (%) [6]: 8.37% and 7.36% | Population Tubulin-Different-Phenotype (%) [6]: 19.1% and 53.99% | Total Cell Count [6]: 239 and 299

Cn1ncnc1COc1nn2c(-c3cc(F)ccc3F)nnc2cc1C(C)(C)C
Population Apoptotic (%) [1]: 5.08% and 12.9% | Population Fragmented Nuclei (%) [1]: 11.68% and 7.25% | Population Healthy Nuclei (%) [1]: 58.38% and 76.68% | Population Hoechst High Intensity Objects (%) [1]: 0% | Population Mitochondria Different-Phenotype (%) [1]: 6.09% and 8.11% | Population Mitotic Cells (%) [1]: 94.92% and 87.1% | Population Normal (%) [1]: 100% | Population Pyknosed Nuclei (%) [1]: 29.95% and 16.06% | Population Tubulin-Different-Phenotype (%) [1]: 13.04% and 21.62% | Total Cell Count [1]: 197 and 193 | Population Apoptotic (%) [2]: 6.76% and 16.22% | Population Healthy Nuclei (%) [2]: 51.12% and 80% | Population Hoechst High Intensity Objects (%) [2]: 0% | Population Mitochondria Different-Phenotype (%) [2]: 14.04% and 8.67% | Population Mitotic Cells (%) [2]: 93.24% and 83.78% | Population Normal (%) [2]: 100% | Population Pyknosed Nuclei (%) [2]: 33.18% and 15.1% | Population Tubulin-Different-Phenotype (%) [2]: 35.96% and 51.02% | Total Cell Count [2]: 223 and 245 | Population Fragmented Nuclei (%) [3]: 8.72% and 5.03% | Population Healthy Nuclei (%) [3]: 67.89% and 83.42% | Population Hoechst High Intensity Objects (%) [3]: 0% | Population Mitochondria Different-Phenotype (%) [3]: 1.35% and 7.23% | Population Mitotic Cells (%) [3]: 94.12% and 60.87% | Population Normal (%) [3]: 100% | Population Pyknosed Nuclei (%) [3]: 23.39% and 11.56% | Population Tubulin-Different-Phenotype (%) [3]: 10.14% and 19.28% | Total Cell Count [3]: 218 and 199 | Population Apoptotic (%) [4]: 13.24% and 17.24% | Population Fragmented Nuclei (%) [4]: 8.07% and 9.51% | Population Healthy Nuclei (%) [4]: 61.43% and 79.47% | Population Hoechst High Intensity Objects (%) [4]: 0% | Population Mitochondria Different-Phenotype (%) [4]: 11.68% and 10.05% | Population Mitotic Cells (%) [4]: 86.76% and 82.76% | Population Normal (%) [4]: 100% | Population Pyknosed Nuclei (%) [4]: 30.49% and 11.03% | Population Tubulin-Different-Phenotype (%) [4]: 45.99% and 56.46% | Total Cell Count [4]: 223 and 263 | Population Fragmented Nuclei (%) [5]: 7.91% and 5.24% | Population Healthy Nuclei (%) [5]: 84.58% and 83.81% | Population Hoechst High Intensity Objects (%) [5]: 0% | Population Mitochondria Different-Phenotype (%) [5]: 12.15% and 3.41% | Population Mitotic Cells (%) [5]: 68.42% and 91.3% | Population Normal (%) [5]: 100% | Population Pyknosed Nuclei (%) [5]: 7.51% and 10.95% | Total Cell Count [5]: 253 and 210 | Population Apoptotic (%) [6]: 23.08% and 30.77% | Population Fragmented Nuclei (%) [6]: 10.08% and 8.8% | Population Healthy Nuclei (%) [6]: 78.99% and 86% | Population Hoechst High Intensity Objects (%) [6]: 0% | Population Mitochondria Different-Phenotype (%) [6]: 8.51% and 7.44% | Population Mitotic Cells (%) [6]: 76.92% and 69.23% | Population Normal (%) [6]: 100% | Population Pyknosed Nuclei (%) [6]: 10.92% and 5.2% | Population Tubulin-Different-Phenotype (%) [6]: 38.3% and 59.07% | Total Cell Count [6]: 238 and 250

CC(=O)Nc1cccc2c1c(Sc1ccc(Cl)cc1)c(C)n2CC(=O)O [AZD1981]
Population Apoptotic (%) [1]: 27% and 37% | Population Fragmented Nuclei (%) [1]: 18% and 31% | Population Healthy Nuclei (%) [1]: 61% and 47% | Population Hoechst High Intensity Objects (%) [1]: 1% and 3% | Population Mitochondria Different-Phenotype (%) [1]: 9% and 7% | Population Mitotic Cells (%) [1]: 72% and 62% | Population Normal (%) [1]: 98% and 96% | Population Pyknosed Nuclei (%) [1]: 19% and 21% | Population Tubulin-Different-Phenotype (%) [1]: 33% and 55% | Total Cell Count [1]: 173 and 118 | Population Apoptotic (%) [2]: 40% and 33% | Population Fragmented Nuclei (%) [2]: 16% and 35% | Population Healthy Nuclei (%) [2]: 64% and 42% | Population Hoechst High Intensity Objects (%) [2]: 3% and 4% | Population Membrane Permeable-Phenotype (%) [2]: 2% and 8% | Population Mitochondria Different-Phenotype (%) [2]: 3% and 0% | Population Mitotic Cells (%) [2]: 60% and 66% | Population Normal (%) [2]: 96% and 95% | Population Pyknosed Nuclei (%) [2]: 19% and 22% | Population Tubulin-Different-Phenotype (%) [2]: 24% and 35% | Total Cell Count [2]: 133 and 112 | Population Apoptotic (%) [3]: 53% and 36% | Population Fragmented Nuclei (%) [3]: 19% and 30% | Population Healthy Nuclei (%) [3]: 63% and 53% | Population Hoechst High Intensity Objects (%) [3]: 6% and 3% | Population Membrane Permeable-Phenotype (%) [3]: 2% and 7% | Population Mitochondria Different-Phenotype (%) [3]: 2% and 7% | Population Mitotic Cells (%) [3]: 46% and 63% | Population Normal (%) [3]: 93% and 96% | Population Pyknosed Nuclei (%) [3]: 16% and 15% | Population Tubulin-Different-Phenotype (%) [3]: 28% and 53% | Total Cell Count [3]: 168 and 128 | Population Apoptotic (%) [4]: 41% and 55% | Population Fragmented Nuclei (%) [4]: 13% and 36% | Population Healthy Nuclei (%) [4]: 68% and 43% | Population Hoechst High Intensity Objects (%) [4]: 4% and 6% | Population Mitochondria Different-Phenotype (%) [4]: 5% and 0% | Population Mitotic Cells (%) [4]: 58% and 45% | Population Normal (%) [4]: 95% and 93% | Population Pyknosed Nuclei (%) [4]: 18% and 20% | Population Tubulin-Different-Phenotype (%) [4]: 17% and 40% | Total Cell Count [4]: 135 and 104 | Population Apoptotic (%) [5]: 54% and 57% | Population Fragmented Nuclei (%) [5]: 23% and 34% | Population Healthy Nuclei (%) [5]: 61% and 54% | Population Hoechst High Intensity Objects (%) [5]: 6% and 3% | Population Membrane Permeable-Phenotype (%) [5]: 1% and 8% | Population Mitochondria Different-Phenotype (%) [5]: 6% and 2% | Population Mitotic Cells (%) [5]: 45% and 42% | Population Normal (%) [5]: 93% and 96% | Population Pyknosed Nuclei (%) [5]: 15% and 11% | Population Tubulin-Different-Phenotype (%) [5]: 33% and 52% | Total Cell Count [5]: 171 and 129 | Population Apoptotic (%) [6]: 64% and 40% | Population Fragmented Nuclei (%) [6]: 21% and 43% | Population Healthy Nuclei (%) [6]: 64% and 42% | Population Hoechst High Intensity Objects (%) [6]: 4% | Population Membrane Permeable-Phenotype (%) [6]: 0% and 11% | Population Mitochondria Different-Phenotype (%) [6]: 2% and 0% | Population Mitotic Cells (%) [6]: 35% and 60% | Population Normal (%) [6]: 95% | Population Pyknosed Nuclei (%) [6]: 13% and 15% | Population Tubulin-Different-Phenotype (%) [6]: 25% and 54% | Total Cell Count [6]: 134 and 105
